Test results published in ChEMBL document CHEMBL2176911 (J Med Chem, 2012).
The source made the active and inactive calls. The rule behind the calls is not given here.

Tests used:
[1] = target: Dual specificity tyrosine-phosphorylation-regulated kinase 1A (Homo sapiens) (UniProt Q13627); experiment: Inhibition of human recombinant GST-tagged DYRK1A expressed in Escherichia coli using GRSRSRSRSRSR as substrate and [gamma33P]ATP at 15 uM after 30 mins by scintillation counting
[2] = target: Dual specificity protein kinase CLK3 (Mus musculus) (UniProt O35492); experiment: Inhibition of mouse recombinant GST-tagged CLK3 expressed in Escherichia coli using GRSRSRSRSRSR as substrate and [gamma33P]ATP at 10 uM after 30 mins by scintillation counting
Dual specificity protein kinase CLK3 (Mus musculus), sequence (O35492 whole entry): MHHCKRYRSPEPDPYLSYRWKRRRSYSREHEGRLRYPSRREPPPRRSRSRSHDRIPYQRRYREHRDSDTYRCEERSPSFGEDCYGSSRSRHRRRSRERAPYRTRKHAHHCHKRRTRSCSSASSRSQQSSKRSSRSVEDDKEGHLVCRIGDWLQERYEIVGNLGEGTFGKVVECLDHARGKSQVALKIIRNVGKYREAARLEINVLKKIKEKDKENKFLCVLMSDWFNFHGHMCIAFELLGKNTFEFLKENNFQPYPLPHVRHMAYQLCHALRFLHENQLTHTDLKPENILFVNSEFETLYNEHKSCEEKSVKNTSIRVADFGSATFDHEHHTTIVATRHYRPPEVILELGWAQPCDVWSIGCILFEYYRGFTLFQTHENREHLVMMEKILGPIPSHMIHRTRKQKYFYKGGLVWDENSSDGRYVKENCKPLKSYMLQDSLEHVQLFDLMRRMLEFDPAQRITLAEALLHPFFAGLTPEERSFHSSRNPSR
Outline: (§1)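 Radiometric kinase assay with the RS peptide as substrate and 15 μM [γ-33P]ATP.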

[3] = target: T1, Dual specificity tyrosine-phosphorylation-regulated kinase 2 (Homo sapiens) (UniProt Q92630); experiment: Inhibition of human recombinant GST-tagged DYRK2 expressed in Escherichia coli using GRSRSRSRSRSR as substrate and [gamma33P]ATP at 10 uM after 30 mins by scintillation counting
T1 sequence (whole entry): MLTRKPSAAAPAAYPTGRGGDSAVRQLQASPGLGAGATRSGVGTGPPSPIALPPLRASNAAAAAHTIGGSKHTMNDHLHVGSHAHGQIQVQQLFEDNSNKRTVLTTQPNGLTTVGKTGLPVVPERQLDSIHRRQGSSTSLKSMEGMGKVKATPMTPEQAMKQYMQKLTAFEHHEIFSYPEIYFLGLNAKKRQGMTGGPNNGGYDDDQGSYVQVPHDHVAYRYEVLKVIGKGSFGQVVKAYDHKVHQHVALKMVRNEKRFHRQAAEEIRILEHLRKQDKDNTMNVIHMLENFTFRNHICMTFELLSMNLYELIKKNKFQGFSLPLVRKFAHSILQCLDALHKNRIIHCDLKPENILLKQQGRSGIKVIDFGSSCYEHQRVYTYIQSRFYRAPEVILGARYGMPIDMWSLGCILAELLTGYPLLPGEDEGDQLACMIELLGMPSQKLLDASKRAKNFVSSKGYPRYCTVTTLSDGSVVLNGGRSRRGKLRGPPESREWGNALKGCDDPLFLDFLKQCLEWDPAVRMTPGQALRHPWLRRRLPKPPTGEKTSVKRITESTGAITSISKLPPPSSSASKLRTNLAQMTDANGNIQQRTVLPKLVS

[4] = target: Dual specificity protein kinase CLK1 (Mus musculus) (UniProt P22518); experiment: Inhibition of mouse recombinant GST-tagged CLK1 expressed in Escherichia coli using GRSRSRSRSRSR as substrate and [gamma33P]ATP at 10 uM after 30 mins by scintillation counting
Dual specificity protein kinase CLK1 (Mus musculus), sequence (P22518 whole entry, looked up): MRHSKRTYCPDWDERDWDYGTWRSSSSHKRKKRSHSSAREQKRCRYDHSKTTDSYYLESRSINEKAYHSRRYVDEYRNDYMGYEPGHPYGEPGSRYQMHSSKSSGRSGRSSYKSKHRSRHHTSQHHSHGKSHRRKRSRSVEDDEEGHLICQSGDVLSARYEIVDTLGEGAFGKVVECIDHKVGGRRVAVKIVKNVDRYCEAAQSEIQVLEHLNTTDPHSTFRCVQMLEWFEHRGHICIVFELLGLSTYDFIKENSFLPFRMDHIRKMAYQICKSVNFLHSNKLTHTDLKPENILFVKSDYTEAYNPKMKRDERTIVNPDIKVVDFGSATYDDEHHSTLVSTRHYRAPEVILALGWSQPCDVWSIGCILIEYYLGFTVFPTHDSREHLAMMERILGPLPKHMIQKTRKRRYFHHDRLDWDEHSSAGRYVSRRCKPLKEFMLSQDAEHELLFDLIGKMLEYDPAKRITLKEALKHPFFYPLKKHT
Outline: as §1

HT-22 [5] = experiment: Neuroprotective activity against glutamate-induced toxicity in mouse HT22 cells after 24 hrs by MTS assay; assay type: functional, cell-based
[6] = target: Dual specificity tyrosine-phosphorylation-regulated kinase 1A (Mus musculus) (UniProt Q61214); experiment: Inhibition of DYRK1A in mouse HT22 cells at 10 uM after 4 hrs; assay type: cell-based; settings: HT-22
HT-22 [7] = experiment: Inhibition of GSK3 in mouse HT22 cells at 10 uM after 4 hrs; assay type: cell-based
HT-22 [8] = experiment: Inhibition of GSK3-mediated […] phosphorylation in mouse HT22 cells at 10 uM after 24 hrs by Western blot analysis in presence of MG132; assay type: cell-based
[9] = target: Cyclin-dependent kinase 7/ cyclin H (Homo sapiens, UniProt P50613); experiment: Inhibition of human recombinant CDK7/cyclin H expressed in insect cell using YSPTSPSYSPTSPSYSPTSPSKKKK as substrate and [gamma33P]ATP after 30 mins by scintillation counting
Outline: (§2)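 Panel of purified kinases (recombinant from several species plus native enzymes), each assayed radiometrically over a range of inhibitor concentrations; IC50 in μM calculated from the dose-response curves.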

CDK9/cyclin T1 = CDK9/cyclin T1 (Homo sapiens, UniProt P50750); experiment: Inhibition of human recombinant CDK9/cyclin T expressed in insect cell using YSPTSPSYSPTSPSYSPTSPSKKKK as substrate and [gamma33P]ATP after 30 mins by scintillation counting
Outline: as §2

[10] = target: Cyclin-dependent kinase 2/cyclin A (Homo sapiens, UniProt P24941); experiment: Inhibition of CDK2/cyclin A using [gamma33P]ATP after 30 mins by scintillation counting; assay type: protein-complex assay
Outline: as §2

[11] = target: Dual specificity protein kinase CLK3 (Homo sapiens, UniProt P49761); experiment: Binding affinity to CLK3
Dual specificity protein kinase CLK3 (Homo sapiens, UniProt P49761), sequence (P49761 whole entry, looked up): as the sequence (O35492 whole entry) above, with I55L, H64R, C83Y, S86P, A99G, S484T counted along it

[12] = target: Mitogen-activated protein kinase 1 (Rattus norvegicus, UniProt P63086); experiment: Inhibition of rat recombinant ERK2 using Ets1 as substrate and [gamma33P]ATP as substrate after 30 mins by scintillation counting
Mitogen-activated protein kinase 1, sequence (P63086 whole entry): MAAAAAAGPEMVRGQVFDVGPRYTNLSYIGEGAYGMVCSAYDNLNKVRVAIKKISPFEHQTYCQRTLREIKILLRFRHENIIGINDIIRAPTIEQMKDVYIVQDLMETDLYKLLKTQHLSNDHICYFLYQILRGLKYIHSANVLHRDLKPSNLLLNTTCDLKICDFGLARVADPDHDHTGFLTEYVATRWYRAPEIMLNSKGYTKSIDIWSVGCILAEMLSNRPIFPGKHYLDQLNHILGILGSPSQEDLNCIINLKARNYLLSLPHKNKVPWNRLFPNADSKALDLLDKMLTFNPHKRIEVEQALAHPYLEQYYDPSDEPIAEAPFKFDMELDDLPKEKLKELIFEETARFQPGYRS
Outline: as §2

[13] = target: Dual specificity protein kinase CLK4 (Homo sapiens, UniProt Q9HAZ1); experiment: Binding affinity to CLK4
Dual specificity protein kinase CLK4 (Homo sapiens, UniProt Q9HAZ1), sequence (Q9HAZ1 whole entry, looked up): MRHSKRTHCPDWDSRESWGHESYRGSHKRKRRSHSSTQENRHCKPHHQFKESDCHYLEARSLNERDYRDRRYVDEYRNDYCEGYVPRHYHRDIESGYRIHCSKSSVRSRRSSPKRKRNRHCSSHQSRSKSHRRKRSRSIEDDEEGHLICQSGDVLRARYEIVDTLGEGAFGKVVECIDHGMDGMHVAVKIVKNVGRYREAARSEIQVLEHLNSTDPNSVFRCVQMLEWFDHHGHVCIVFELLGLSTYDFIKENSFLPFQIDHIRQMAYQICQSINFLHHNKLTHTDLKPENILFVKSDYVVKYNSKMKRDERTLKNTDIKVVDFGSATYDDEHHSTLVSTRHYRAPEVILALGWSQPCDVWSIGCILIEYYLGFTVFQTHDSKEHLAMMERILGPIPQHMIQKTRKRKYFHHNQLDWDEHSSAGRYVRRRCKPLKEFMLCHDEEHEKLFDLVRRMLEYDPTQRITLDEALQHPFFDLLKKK

[14] = target: Dual specificity protein kinase CLK3 (Mus musculus, UniProt O35492); experiment: Inhibition of mouse recombinant GST-tagged CLK3 expressed in Escherichia coli using GRSRSRSRSRSR as substrate and [gamma33P]ATP after 30 mins by scintillation counting
Dual specificity protein kinase CLK3 (Mus musculus, UniProt O35492), sequence (O35492 whole entry): as the sequence (O35492 whole entry) above
Outline: as §2

[15] = Inhibition of pig […] isolated from brain using RRKHAAIGpSAYSITA as substrate and [gamma33P]ATP after 30 mins by scintillation couting; parameters: species or system Sus scrofa
Outline: as §2

[16] = target: Dual specificity protein kinase CLK4 (Mus musculus, UniProt O35493); experiment: Inhibition of mouse recombinant GST-tagged CLK4 expressed in Escherichia coli using GRSRSRSRSRSR as substrate and [gamma33P]ATP after 30 mins by scintillation counting
Dual specificity protein kinase CLK4 (Mus musculus, UniProt O35493), sequence (O35493 whole entry): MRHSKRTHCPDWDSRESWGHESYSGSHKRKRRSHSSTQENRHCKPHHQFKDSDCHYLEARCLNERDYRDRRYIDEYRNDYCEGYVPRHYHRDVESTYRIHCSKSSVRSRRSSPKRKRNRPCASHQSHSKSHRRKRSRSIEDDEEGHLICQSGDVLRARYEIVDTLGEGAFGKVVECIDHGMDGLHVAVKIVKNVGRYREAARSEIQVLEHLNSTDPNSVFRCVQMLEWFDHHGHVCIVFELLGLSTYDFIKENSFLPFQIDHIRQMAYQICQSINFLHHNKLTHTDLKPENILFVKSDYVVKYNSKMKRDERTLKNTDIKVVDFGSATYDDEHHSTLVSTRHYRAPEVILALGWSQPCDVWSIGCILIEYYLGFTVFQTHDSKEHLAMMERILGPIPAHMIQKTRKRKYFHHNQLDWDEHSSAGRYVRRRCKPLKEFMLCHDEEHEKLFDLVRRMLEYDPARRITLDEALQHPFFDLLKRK

[17] = target: Casein kinase II (Homo sapiens) (UniProt P67870+P68400+P19784); experiment: Inhibition of human recombinant CK2 using RRREDEESDDEE as substrate and [gamma33P]ATP at 10 uM after 30 mins by scintillation counting; assay type: protein-complex assay
[18] = target: Glycogen synthase kinase-3 (Sus scrofa, UniProt B2LUN4+I6LNT8); experiment: Inhibition of pig GSK3alpha/beta isolated from brain using YRRAAVPPSPSLSRHSSPHQ-phosphoS-EDEEE as substrate and [gamma33P]ATP after 30 mins by scintillation counting
Outline: as §2

[19] = target: Dual specificity protein kinase CLK1 (Homo sapiens) (UniProt P49759); experiment: Binding affinity to CLK1
Dual specificity protein kinase CLK1 (Homo sapiens), sequence (P49759 whole entry, looked up): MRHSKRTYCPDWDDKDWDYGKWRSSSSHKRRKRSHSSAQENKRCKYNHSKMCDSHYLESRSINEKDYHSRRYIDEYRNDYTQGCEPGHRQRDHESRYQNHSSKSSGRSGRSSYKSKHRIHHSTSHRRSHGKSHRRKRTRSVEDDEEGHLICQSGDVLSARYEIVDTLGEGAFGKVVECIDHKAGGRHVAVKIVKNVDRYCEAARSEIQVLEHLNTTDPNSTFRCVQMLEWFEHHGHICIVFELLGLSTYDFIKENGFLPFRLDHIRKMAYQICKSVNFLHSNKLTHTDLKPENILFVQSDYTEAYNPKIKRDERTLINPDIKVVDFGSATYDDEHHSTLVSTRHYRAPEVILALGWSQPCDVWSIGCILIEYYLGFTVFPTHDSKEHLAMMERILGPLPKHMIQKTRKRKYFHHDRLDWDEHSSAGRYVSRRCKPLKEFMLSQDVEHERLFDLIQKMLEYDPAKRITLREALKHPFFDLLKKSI

[20] = Inhibition of starfish CDK1/cyclin B using histone H1 as substrate and [gamma33P]ATP after 30 mins by scintillation counting; parameters: species or system Asteroidea
Outline: as §2

[21] = Inhibition of Leishmania major recombinant CK1 expressed in Escherichia coli using RRKHAAIGpSAYSITA as substrate and [gamma33P]ATP after 30 mins by scintillation counting
Outline: as §2

[22] = target: Serine/threonine-protein kinase pim-1 (Homo sapiens, UniProt P11309); experiment: Inhibition of human recombinant PIM1 expressed in Escherichia coli using histone H1 as substrate and [gamma33P]ATP after 30 mins by scintillation counting
Serine/threonine-protein kinase pim-1, sequence (P11309 whole entry): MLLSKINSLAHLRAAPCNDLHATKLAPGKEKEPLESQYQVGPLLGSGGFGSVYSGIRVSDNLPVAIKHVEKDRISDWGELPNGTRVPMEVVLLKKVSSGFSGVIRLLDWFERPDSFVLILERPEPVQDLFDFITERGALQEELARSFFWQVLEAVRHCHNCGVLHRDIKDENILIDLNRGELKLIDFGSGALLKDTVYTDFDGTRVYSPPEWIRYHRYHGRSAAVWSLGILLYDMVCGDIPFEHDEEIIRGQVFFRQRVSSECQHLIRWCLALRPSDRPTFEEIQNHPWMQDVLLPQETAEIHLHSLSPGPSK

[23] = Binding affinity to casein kinase 1
[24] = target: Dual specificity protein kinase CLK1 (Mus musculus, UniProt P22518); experiment: Inhibition of mouse recombinant GST-tagged CLK1 expressed in Escherichia coli using GRSRSRSRSRSR as substrate and [gamma33P]ATP after 30 mins by scintillation counting
Dual specificity protein kinase CLK1, sequence (P22518 whole entry): as the sequence (P22518 whole entry, looked up) above
Outline: as §2

[25] = target: Dual specificity tyrosine-phosphorylation-regulated kinase 1A (Rattus norvegicus) (UniProt Q63470); settings: CD Sprague-Dawley, 4.5 to 45 uM
[26] = target: Dual specificity tyrosine-phosphorylation-regulated kinase 3 (Homo sapiens, UniProt O43781); experiment: Inhibition of human recombinant GST-tagged DYRK3 expressed in Escherichia coli using GRSRSRSRSRSR as substrate and [gamma33P]ATP after 30 mins by scintillation counting
Dual specificity tyrosine-phosphorylation-regulated kinase 3, sequence (O43781 whole entry): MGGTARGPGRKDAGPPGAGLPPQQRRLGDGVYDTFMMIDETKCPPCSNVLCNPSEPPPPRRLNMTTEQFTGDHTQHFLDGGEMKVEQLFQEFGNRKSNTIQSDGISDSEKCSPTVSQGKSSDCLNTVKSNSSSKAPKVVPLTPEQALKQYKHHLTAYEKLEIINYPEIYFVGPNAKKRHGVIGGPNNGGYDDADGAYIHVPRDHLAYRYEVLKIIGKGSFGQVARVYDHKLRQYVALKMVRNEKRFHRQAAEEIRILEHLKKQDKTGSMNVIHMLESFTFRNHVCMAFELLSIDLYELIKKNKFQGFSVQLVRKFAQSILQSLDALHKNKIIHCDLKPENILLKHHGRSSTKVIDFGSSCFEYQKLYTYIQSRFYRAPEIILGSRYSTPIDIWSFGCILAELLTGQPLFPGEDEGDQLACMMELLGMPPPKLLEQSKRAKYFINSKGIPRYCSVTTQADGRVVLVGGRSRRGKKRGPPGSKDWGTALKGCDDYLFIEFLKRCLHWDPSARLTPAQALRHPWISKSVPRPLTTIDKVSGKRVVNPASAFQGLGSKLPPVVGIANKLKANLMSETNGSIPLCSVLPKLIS

[27] = target: Dual specificity tyrosine-phosphorylation-regulated kinase 2 (Homo sapiens, UniProt Q92630); experiment: Inhibition of human recombinant GST-tagged DYRK2 expressed in Escherichia coli using GRSRSRSRSRSR as substrate and [gamma33P]ATP after 30 mins by scintillation counting
[28] = target: T1, Dual specificity tyrosine-phosphorylation-regulated kinase 2 (Homo sapiens); experiment: Binding affinity to DYRK2
[29] = Inhibition of Plasmodium falciparum recombinant GSK3 expressed in Escherichia coli using YRRAAVPPSPSLSRHSSPHQ-phosphoS-EDEEE as substrate and [gamma33P]ATP after 30 mins by scintillation counting
Outline: as §2

[30] = target: Dual specificity protein kinase CLK2 (Mus musculus, UniProt O35491); experiment: Inhibition of mouse recombinant GST-tagged CLK2 expressed in Escherichia coli using GRSRSRSRSRSR as substrate and [gamma33P]ATP after 30 mins by scintillation counting
Dual specificity protein kinase CLK2, sequence (O35491 whole entry): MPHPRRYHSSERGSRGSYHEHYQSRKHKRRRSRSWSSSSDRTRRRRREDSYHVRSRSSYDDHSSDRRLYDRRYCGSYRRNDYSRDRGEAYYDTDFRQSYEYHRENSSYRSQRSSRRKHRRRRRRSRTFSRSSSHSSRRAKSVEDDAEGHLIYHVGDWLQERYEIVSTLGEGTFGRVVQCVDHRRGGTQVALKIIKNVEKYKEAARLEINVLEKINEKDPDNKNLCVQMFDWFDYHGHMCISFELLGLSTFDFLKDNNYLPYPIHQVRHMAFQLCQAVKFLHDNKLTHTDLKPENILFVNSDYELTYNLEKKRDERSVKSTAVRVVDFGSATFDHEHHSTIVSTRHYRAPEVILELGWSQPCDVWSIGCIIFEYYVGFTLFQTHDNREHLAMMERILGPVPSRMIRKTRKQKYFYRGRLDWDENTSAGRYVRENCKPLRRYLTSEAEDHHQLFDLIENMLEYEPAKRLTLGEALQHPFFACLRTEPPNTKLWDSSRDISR
Outline: as §2

[31] = target: T2, Dual specificity tyrosine-phosphorylation-regulated kinase 4 (Homo sapiens, UniProt Q9NR20); experiment: Inhibition of human recombinant GST-tagged DYRK4 expressed in Escherichia coli using GRSRSRSRSRSR as substrate and [gamma33P]ATP after 30 mins by scintillation counting
T2 sequence (Q9NR20 whole entry): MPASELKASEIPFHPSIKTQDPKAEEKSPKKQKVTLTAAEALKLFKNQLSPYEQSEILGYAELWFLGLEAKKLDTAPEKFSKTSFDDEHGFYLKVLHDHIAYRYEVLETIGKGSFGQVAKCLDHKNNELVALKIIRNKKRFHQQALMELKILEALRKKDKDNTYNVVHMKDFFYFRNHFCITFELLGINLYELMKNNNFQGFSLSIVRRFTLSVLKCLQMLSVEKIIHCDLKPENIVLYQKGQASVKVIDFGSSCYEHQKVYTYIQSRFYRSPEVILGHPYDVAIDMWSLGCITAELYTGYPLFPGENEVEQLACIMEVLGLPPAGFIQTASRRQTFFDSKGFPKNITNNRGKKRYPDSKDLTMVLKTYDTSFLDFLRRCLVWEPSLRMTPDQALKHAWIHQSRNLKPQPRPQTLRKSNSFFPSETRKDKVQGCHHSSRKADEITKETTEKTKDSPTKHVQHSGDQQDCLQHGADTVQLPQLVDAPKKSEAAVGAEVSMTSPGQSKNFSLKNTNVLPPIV

With `COc1ccc2c3c1O[C@H]1C[C@@H](O)C=C[C@@]31CCN(C)C2` the inhibition [1] was “inactive”, the inhibition [2] was “inactive” and the inhibition [3] was “inactive”. For the same molecule, the inhibition [4] was “inactive”.

With `CCN(C)C(=O)Oc1cccc([C@H](C)N(C)C)c1` the inhibition [1] was “inactive”, the inhibition [2] was “inactive” and the inhibition [3] was “inactive”. The inhibition [4] was “inactive”.

In the case of `Nc1c2c(nc3ccccc13)CCCC2`, the inhibition [1] is reported as “inactive”, the inhibition [2] is reported as “inactive” and the inhibition [3] is reported as “inactive”. The inhibition [4] was “inactive”.

With `O=C1Cc2c([nH]c3ccc([N+](=O)[O-])cc23)-c2ccccc2N1` the Activity (HT-22 [5]) was “Active”, the inhibition [6] was “inactive” and the inhibition (HT-22 [7]) was “Active”. For the same molecule, the inhibition (HT-22 [8]) was “Active”.

With `COc1cc2c(cc1OC)C(=O)C(CC1CCN(Cc3ccccc3)CC1)C2` (centres undefined) the inhibition [1] was “inactive”, the inhibition [2] was “inactive” and the inhibition [3] was “inactive”. The inhibition [4] was “inactive”.

With `COc1ccc2c(c1)[nH]c1c(C)nccc12` [HARMINE] the IC50 [9] was greater than 10 µM, the IC50 (CDK9/cyclin T1) was 0.72 µM and the IC50 [10] was greater than 30 µM. The Activity [11] was “Active”, the IC50 [12] was greater than 30 µM and the Activity [13] was “Active”. The IC50 [14] was greater than 10 µM, the IC50 [15] was 1.8 µM and the IC50 [16] was 0.05 µM. For the same molecule, the inhibition [17] was “inactive”, the IC50 [18] was 19 µM and the Activity [19] was “Active”. For the same molecule, the IC50 [20] was 18 µM, the IC50 [21] was no less than 10 µM and the IC50 [22] was greater than 10 µM. For the same molecule, the Activity [23] was “Active”, the IC50 [24] was 0.072 µM and the inhibition [25] was “Active”. For the same molecule, the IC50 [26] was 0.21 µM, the IC50 [27] was 0.12 µM and the Activity [28] was “Active”. For the same molecule, the IC50 [29] was greater than 10 µM, the IC50 [30] was 0.28 µM and the IC50 [31] was 9.5 µM.
